Active and inactive are the calls of the source. No cut-off for these calls is given here.
Legend:
Histone deacetylase 5 = Histone deacetylase 5 (Homo sapiens, UniProt Q9UQL6); experiment: Inhibition of recombinant HDAC5 assessed as inhibition of fluorogenic aminocoumarin release from substrate by trypsin-coupled biochemical assay
How it was run: (§1)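 Trypsin-coupled fluorogenic assay. Substrate is an acetylated lysine tripeptide amide-linked to aminocoumarin (AMC). HDAC deacetylation allows trypsin to release AMC, and the fluorescence increase is read. Compound was tested at various concentrations and normalized to a DMSO control. IC50 was derived by non-linear regression fit.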

[1] = biological target: T1, Protein deacetylase HDAC6 (Homo sapiens, UniProt Q9UBN7); experiment: Inhibition of recombinant HDAC6 assessed as inhibition of fluorogenic aminocoumarin release from substrate by trypsin-coupled biochemical assay; how it was run: as §1
T1 sequence (Q9UBN7 whole entry): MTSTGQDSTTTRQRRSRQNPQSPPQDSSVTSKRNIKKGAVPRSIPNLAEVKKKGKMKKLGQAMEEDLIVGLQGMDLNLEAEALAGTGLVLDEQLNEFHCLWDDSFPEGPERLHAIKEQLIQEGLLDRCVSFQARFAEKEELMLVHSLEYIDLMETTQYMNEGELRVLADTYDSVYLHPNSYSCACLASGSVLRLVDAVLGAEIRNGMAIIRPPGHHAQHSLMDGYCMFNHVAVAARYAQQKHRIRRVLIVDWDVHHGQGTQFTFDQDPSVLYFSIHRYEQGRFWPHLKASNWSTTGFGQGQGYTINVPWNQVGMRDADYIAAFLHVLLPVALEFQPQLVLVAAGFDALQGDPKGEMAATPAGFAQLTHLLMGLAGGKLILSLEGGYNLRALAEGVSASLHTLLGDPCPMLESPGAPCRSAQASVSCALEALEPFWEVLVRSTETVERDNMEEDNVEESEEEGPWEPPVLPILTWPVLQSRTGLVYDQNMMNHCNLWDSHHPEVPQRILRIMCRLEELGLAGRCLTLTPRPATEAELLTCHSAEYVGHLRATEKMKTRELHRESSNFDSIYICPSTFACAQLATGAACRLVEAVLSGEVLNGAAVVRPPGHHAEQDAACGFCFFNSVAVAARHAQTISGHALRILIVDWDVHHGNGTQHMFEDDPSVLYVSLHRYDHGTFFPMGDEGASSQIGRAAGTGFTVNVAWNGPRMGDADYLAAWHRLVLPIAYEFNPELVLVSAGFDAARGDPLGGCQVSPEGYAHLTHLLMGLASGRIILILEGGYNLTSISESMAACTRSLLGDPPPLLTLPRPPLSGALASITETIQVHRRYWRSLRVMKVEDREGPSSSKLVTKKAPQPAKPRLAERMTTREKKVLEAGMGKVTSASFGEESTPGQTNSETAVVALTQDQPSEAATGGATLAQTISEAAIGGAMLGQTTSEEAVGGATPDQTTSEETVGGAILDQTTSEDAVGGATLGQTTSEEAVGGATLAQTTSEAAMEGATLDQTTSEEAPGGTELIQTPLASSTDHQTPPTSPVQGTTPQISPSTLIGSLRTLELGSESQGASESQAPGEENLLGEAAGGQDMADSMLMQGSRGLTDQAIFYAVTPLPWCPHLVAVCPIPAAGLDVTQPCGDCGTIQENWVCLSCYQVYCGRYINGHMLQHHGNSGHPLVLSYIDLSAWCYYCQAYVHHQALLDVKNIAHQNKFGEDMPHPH

Histone deacetylase 8 = biological target: T2, Histone deacetylase 8 (Homo sapiens, UniProt Q9BY41); experiment: Inhibition of recombinant HDAC8 assessed as inhibition of fluorogenic aminocoumarin release from substrate by trypsin-coupled biochemical assay; how it was run: as §1
T2 sequence (Q9BY41 whole entry): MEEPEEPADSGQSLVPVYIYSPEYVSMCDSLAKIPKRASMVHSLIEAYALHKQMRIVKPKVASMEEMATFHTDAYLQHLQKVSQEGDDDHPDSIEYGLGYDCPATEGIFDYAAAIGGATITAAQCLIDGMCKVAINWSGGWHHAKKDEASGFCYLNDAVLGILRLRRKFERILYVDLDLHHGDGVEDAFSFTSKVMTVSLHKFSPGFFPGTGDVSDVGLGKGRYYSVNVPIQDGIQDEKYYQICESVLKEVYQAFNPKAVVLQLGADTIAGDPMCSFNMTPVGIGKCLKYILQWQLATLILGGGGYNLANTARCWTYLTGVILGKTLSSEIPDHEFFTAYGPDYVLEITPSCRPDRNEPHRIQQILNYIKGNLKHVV

Histone deacetylase 3 = Histone deacetylase 3 (Homo sapiens, UniProt O15379); experiment: Inhibition of recombinant HDAC3 assessed as inhibition of fluorogenic aminocoumarin release from substrate by trypsin-coupled biochemical assay; how it was run: as §1
Sequence of Histone deacetylase 3 (O15379 whole entry): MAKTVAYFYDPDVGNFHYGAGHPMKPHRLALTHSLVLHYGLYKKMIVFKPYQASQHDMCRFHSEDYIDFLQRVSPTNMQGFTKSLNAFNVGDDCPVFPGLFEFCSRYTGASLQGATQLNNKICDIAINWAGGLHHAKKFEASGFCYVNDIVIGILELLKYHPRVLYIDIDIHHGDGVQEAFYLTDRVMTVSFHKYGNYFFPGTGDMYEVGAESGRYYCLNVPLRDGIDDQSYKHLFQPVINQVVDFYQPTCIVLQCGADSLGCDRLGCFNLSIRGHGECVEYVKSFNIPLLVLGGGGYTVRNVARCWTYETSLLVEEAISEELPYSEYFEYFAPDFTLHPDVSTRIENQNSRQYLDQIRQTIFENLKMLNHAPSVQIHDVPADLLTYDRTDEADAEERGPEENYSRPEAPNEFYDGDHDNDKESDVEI

Histone deacetylase 2 [2] = biological target: T3, Histone deacetylase 2 (Homo sapiens, UniProt Q92769); experiment: Inhibition of recombinant HDAC2 assessed as inhibition of fluorogenic aminocoumarin release from substrate by trypsin-coupled biochemical assay
T3 sequence (Q92769 whole entry): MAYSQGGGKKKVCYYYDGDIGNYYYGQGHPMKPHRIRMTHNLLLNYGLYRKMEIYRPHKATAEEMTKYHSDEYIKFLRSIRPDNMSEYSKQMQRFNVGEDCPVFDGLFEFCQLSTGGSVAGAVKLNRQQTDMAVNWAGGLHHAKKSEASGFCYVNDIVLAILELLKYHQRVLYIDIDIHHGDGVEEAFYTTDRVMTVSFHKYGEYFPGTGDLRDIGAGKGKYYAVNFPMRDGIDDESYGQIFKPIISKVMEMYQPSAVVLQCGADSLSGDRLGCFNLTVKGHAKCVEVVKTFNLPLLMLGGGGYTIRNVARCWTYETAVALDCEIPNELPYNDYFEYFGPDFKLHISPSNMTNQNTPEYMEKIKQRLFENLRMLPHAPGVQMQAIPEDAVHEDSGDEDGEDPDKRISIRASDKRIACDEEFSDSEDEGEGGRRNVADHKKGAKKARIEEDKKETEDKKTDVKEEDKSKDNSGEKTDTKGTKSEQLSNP

Histone deacetylase 4 = Histone deacetylase 4 (Homo sapiens, UniProt P56524); experiment: Inhibition of recombinant HDAC4 assessed as inhibition of fluorogenic aminocoumarin release from substrate by trypsin-coupled biochemical assay; how it was run: as §1
Sequence of Histone deacetylase 4 (P56524 whole entry): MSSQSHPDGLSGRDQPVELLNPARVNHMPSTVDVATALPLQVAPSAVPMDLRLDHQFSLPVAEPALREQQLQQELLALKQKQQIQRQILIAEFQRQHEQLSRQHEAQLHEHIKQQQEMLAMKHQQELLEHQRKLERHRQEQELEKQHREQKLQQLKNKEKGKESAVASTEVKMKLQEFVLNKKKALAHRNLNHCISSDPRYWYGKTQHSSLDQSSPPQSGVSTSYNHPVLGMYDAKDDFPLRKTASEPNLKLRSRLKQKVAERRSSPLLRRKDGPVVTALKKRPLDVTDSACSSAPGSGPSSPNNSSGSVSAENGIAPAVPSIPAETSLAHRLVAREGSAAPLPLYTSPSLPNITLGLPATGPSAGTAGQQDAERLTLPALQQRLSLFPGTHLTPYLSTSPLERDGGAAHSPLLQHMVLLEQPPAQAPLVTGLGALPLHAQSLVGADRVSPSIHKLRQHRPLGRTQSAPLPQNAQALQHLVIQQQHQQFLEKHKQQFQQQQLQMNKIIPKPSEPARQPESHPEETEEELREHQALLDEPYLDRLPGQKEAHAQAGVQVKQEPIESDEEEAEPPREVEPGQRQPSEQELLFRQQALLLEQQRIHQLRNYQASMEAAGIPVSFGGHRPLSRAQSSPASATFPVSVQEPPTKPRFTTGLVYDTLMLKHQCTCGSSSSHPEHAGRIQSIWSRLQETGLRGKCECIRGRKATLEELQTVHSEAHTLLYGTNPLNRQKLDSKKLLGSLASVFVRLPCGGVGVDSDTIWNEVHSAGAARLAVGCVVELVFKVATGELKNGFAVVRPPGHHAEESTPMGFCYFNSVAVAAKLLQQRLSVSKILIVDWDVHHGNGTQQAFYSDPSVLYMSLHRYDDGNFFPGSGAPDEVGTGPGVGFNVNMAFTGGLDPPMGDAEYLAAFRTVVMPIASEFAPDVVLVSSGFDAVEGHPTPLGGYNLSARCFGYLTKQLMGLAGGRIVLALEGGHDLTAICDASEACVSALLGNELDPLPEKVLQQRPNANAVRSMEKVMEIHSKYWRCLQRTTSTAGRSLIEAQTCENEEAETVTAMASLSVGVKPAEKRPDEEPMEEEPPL

Histone deacetylase 2 [3] = biological target: T3, Histone deacetylase 2; experiment: Competitive inhibition of HDAC2 active site at 1 to 100 uM by Lineweaver-Burk plot
How it was run: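 Lysine-deacetylation inhibition mode on HDAC2. Several inhibitor concentrations were tested with substrate at 10 times above and below the HDAC2 Km. The trypsin-coupled AMC fluorescence read-out was analysed by Lineweaver-Burk plot.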

Histone deacetylase 9 = Histone deacetylase 9 (Homo sapiens, UniProt Q9UKV0); experiment: Inhibition of recombinant HDAC9 assessed as inhibition of fluorogenic aminocoumarin release from substrate by trypsin-coupled biochemical assay; how it was run: as §1
Sequence of Histone deacetylase 9 (Q9UKV0 whole entry): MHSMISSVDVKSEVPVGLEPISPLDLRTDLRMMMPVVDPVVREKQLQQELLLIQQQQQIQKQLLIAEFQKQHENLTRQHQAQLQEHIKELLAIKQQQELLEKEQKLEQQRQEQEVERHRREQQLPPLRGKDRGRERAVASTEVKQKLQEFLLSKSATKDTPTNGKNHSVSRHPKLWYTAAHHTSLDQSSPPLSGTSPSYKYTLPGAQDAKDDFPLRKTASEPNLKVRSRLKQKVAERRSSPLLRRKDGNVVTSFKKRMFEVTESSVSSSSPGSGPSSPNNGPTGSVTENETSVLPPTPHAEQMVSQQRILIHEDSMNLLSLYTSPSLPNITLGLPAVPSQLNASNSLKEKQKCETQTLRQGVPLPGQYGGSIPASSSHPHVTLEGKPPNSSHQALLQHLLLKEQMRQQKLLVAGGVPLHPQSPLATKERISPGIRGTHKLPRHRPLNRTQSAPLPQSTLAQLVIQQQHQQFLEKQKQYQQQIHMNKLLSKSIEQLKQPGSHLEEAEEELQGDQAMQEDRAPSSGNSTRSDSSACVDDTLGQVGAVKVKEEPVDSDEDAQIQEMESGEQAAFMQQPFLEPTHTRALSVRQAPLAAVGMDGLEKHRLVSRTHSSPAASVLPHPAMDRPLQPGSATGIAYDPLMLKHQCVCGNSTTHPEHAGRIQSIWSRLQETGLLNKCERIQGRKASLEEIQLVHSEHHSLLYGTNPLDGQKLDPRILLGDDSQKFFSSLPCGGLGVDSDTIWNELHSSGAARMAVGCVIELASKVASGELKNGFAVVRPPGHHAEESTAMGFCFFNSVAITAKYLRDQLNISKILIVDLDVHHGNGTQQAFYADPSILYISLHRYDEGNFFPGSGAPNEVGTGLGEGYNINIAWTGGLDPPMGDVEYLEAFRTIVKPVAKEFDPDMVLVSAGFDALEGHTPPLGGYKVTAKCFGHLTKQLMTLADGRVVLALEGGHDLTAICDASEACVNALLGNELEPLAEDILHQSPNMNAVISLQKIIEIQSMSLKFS

Histone deacetylase 1 = Histone deacetylase 1 (Homo sapiens, UniProt Q13547); experiment: Inhibition of recombinant HDAC1 assessed as inhibition of fluorogenic aminocoumarin release from substrate by trypsin-coupled biochemical assay; how it was run: as §1
Sequence of Histone deacetylase 1 (Q13547 whole entry): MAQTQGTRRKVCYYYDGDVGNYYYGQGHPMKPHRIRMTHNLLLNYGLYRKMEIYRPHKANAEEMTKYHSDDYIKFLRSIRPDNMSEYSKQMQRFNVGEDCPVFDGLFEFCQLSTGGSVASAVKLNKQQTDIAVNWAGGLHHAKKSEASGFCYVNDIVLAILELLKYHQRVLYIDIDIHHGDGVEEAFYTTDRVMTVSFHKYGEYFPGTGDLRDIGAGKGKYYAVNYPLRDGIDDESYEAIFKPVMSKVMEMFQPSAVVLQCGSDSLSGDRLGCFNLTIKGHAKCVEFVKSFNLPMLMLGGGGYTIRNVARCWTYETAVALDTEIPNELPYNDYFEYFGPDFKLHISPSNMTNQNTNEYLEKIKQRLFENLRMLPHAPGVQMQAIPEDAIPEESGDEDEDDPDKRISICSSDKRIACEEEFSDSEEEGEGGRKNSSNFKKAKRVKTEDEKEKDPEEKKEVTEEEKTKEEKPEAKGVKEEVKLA

Histone deacetylase 7 = biological target: T4, Histone deacetylase 7 (Homo sapiens, UniProt Q8WUI4); experiment: Inhibition of recombinant HDAC7 assessed as inhibition of fluorogenic aminocoumarin release from substrate by trypsin-coupled biochemical assay
T4 sequence (Q8WUI4 whole entry): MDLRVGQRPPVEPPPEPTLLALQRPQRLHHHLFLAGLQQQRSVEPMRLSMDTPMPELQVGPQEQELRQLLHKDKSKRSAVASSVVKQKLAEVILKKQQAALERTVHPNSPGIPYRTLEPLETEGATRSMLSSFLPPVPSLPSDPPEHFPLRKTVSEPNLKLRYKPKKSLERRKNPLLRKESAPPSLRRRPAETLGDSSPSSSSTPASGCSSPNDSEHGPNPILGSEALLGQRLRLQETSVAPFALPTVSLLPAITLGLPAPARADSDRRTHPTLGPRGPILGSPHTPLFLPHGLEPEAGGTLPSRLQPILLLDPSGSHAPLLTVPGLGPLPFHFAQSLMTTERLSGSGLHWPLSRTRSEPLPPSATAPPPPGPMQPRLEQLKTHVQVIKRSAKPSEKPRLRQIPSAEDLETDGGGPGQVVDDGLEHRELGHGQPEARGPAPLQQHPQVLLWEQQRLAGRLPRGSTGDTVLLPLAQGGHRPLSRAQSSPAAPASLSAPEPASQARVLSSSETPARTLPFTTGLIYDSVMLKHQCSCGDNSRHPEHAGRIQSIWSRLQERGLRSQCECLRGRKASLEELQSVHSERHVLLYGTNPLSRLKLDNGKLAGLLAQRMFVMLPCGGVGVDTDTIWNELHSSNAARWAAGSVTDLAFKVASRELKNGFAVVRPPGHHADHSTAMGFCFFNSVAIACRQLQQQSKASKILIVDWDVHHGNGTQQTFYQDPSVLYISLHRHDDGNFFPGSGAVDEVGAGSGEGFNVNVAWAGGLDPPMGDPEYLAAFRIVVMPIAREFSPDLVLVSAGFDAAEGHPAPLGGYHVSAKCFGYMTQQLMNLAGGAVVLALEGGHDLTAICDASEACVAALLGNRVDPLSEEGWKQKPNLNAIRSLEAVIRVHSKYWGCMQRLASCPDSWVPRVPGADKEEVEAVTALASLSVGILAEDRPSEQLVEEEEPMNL

Sequence of Histone deacetylase 5 (Q9UQL6 whole entry): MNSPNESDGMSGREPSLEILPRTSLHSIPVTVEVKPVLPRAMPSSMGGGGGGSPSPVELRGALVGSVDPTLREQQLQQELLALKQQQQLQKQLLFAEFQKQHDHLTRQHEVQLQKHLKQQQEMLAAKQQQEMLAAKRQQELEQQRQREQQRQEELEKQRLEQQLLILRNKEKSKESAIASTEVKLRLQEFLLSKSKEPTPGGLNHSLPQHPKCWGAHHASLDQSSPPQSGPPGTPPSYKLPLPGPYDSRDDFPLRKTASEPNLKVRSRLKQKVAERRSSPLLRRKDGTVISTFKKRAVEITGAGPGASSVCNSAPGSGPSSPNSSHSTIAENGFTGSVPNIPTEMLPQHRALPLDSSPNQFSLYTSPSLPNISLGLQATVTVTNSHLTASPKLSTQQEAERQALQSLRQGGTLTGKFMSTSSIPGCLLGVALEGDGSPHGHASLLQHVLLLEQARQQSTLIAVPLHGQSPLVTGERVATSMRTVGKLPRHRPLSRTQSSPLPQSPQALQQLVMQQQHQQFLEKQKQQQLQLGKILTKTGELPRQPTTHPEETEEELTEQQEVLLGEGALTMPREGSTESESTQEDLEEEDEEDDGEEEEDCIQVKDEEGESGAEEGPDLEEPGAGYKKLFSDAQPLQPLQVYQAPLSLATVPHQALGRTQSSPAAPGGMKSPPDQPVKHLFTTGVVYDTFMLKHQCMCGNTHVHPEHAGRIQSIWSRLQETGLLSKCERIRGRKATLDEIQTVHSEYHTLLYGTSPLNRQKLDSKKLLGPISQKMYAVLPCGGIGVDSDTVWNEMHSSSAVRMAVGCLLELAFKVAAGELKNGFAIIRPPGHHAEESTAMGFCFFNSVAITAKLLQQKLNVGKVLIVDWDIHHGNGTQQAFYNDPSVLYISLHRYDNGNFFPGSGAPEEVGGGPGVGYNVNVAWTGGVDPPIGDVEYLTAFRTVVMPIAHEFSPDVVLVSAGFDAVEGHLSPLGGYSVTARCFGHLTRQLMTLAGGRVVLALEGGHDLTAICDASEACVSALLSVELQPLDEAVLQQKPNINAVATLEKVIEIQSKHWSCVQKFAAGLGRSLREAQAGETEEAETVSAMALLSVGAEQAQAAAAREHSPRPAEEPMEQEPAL

| SMILES | IC50 (Histone deacetylase 5) | IC50 [1] | IC50 (Histone deacetylase 8) | IC50 (Histone deacetylase 3) | IC50 (Histone deacetylase 2 [2]) | IC50 (Histone deacetylase 4) | inhibition (Histone deacetylase 2 [3]) | IC50 (Histone deacetylase 9) | IC50 (Histone deacetylase 1) | IC50 (Histone deacetylase 7) |
| --- | --- | --- | --- | --- | --- | --- | --- | --- | --- | --- |
| Cc1cc(O)nc(SCC(=O)C(C)(C)C)n1 | > 100 µM | > 100 µM | > 100 µM | > 100 µM | > 100 µM | > 100 µM | – | > 100 µM | > 100 µM | > 100 µM |
| COC(=O)CSc1nc(C)cc(=O)[nH]1 | > 100 µM | > 100 µM | > 100 µM | > 100 µM | > 100 µM | > 100 µM | – | > 100 µM | > 100 µM | > 100 µM |
| COc1ccc(C(=O)CSc2nc(C)cc(O)n2)cc1 | > 100 µM | 60.9 µM | > 100 µM | > 100 µM | > 100 µM | > 100 µM | – | > 100 µM | > 100 µM | > 100 µM |
| Cc1cc(=O)[nH]c(SCC(=O)c2ccc(O)cc2)n1 | > 100 µM | 40.1 µM | > 100 µM | > 100 µM | > 100 µM | > 100 µM | – | > 100 µM | > 100 µM | > 100 µM |

Next, values leading:

| IC50 (Histone deacetylase 5) | IC50 [1] | IC50 (Histone deacetylase 8) | IC50 (Histone deacetylase 3) | IC50 (Histone deacetylase 2 [2]) | IC50 (Histone deacetylase 4) | inhibition (Histone deacetylase 2 [3]) | IC50 (Histone deacetylase 9) | IC50 (Histone deacetylase 1) | IC50 (Histone deacetylase 7) | SMILES |
| --- | --- | --- | --- | --- | --- | --- | --- | --- | --- | --- |
| 27.9 µM | 11.2 µM | 23.9 µM | 15.2 µM | 18.9 µM | 32.5 µM | Active | 74.1 µM | 16.4 µM | – | CC(=O)Nc1ccc(C(=O)CSc2nc(C)cc(O)n2)cc1 |
| 48.6 µM | 7.2 µM | > 100 µM | 40 µM | 69.3 µM | > 100 µM | – | > 100 µM | 77.2 µM | > 100 µM | CCOC(=O)CC(=O)CSc1nc(C)cc(O)n1 |
| > 100 µM | > 100 µM | > 100 µM | > 100 µM | > 100 µM | > 100 µM | – | > 100 µM | > 100 µM | > 100 µM | CC(=O)Nc1ccc(CSc2nc(C)cc(O)n2)cc1 |
